Values after ≈ are worked out from the molar mass of the structure shown.
How the values were obtained:
Format in all cases: functional
Pseudomonas aeruginosa = test: Antimicrobial activity against Pseudomonas aeruginosa by broth microdilution method
Summary of the method: (§1)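 Broth microdilution MIC following the NCCLS standard protocol, run in 96-well plates with 0.2 ml Mueller Hinton broth per well. Compounds were serially doubled from 0.5 to […] μg/ml, with ampicillin as reference. Inoculum was set to McFarland 0.5 turbidity, then diluted to about 5 × 10^5 cfu/ml per well. Plates included broth+inoculum and broth-only controls and were incubated overnight at 37 °C.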

[1] = tested on: Staphylococcus epidermidis; test: Antimicrobial activity against Staphylococcus epidermidis by broth microdilution method; summary of the method: as §1
Escherichia coli = test: Antimicrobial activity against Escherichia coli by broth microdilution method; summary of the method: as §1
Staphylococcus aureus = test: Antimicrobial activity against Staphylococcus aureus by broth microdilution method; summary of the method: as §1

| Compound | MIC (Pseudomonas aeruginosa) | MIC [1] | MIC (Escherichia coli) | MIC (Staphylococcus aureus) |
| --- | --- | --- | --- | --- |
| N#CC1=C(N)Oc2ccc(Sc3nc4ccccc4s3)cc2C1c1ccc(Cl)cc1 (stereo not given) | 16 µg/mL (≈ 35.7 µM) | 32 µg/mL (≈ 71.4 µM) | 32 µg/mL (≈ 71.4 µM) | 4 µg/mL (≈ 8.93 µM) |
| COc1ccc2[nH]c(Sc3ccc4c(c3)C(c3ccc([N+](=O)[O-])cc3)C(C#N)=C(N)O4)nc2c1 (stereo not given) | 8 µg/mL (≈ 17 µM) | 16 µg/mL (≈ 33.9 µM) | 16 µg/mL (≈ 33.9 µM) | 16 µg/mL (≈ 33.9 µM) |
| COc1ccc(C2C(C#N)=C(N)Oc3ccc(Sc4nc5ccccc5s4)cc32)cc1 (stereo not given) | 2 µg/mL (≈ 4.51 µM) | 16 µg/mL (≈ 36.1 µM) | 32 µg/mL (≈ 72.1 µM) | 8 µg/mL (≈ 18 µM) |
| N#CC1=C(N)Oc2ccc(Sc3nc4ccccc4s3)cc2C1c1c[nH]c2ccccc12 (stereo not given) | 16 µg/mL (≈ 35.4 µM) | 32 µg/mL (≈ 70.7 µM) | 0.5 µg/mL (≈ 1.1 µM) | 2 µg/mL (≈ 4.42 µM) |
| COc1ccc2[nH]c(Sc3ccc4c(c3)C(c3cccs3)C(C#N)=C(N)O4)nc2c1 (stereo not given) | 125 µg/mL (≈ 289 µM) | 250 µg/mL (≈ 578 µM) | 125 µg/mL (≈ 289 µM) | 250 µg/mL (≈ 578 µM) |
| CCOC(=O)C1=C(N)Oc2ccc(Sc3nc4cc(OC)ccc4[nH]3)cc2C1c1cccc([N+](=O)[O-])c1 (stereo not given) | 125 µg/mL (≈ 241 µM) | 125 µg/mL (≈ 241 µM) | 125 µg/mL (≈ 241 µM) | 125 µg/mL (≈ 241 µM) |
| CCOC(=O)C1=C(N)Oc2ccc(Sc3nc4ccccc4[nH]3)cc2C1c1ccc(Cl)cc1 (stereo not given) | 8 µg/mL (≈ 16.7 µM) | 64 µg/mL (≈ 134 µM) | 64 µg/mL (≈ 134 µM) | 32 µg/mL (≈ 66.9 µM) |
| N#CC1=C(N)Oc2ccc(Sc3nc4ccccc4s3)cc2C1c1ccc2ccccc2c1 (stereo not given) | 8 µg/mL (≈ 17.3 µM) | 32 µg/mL (≈ 69 µM) | 16 µg/mL (≈ 34.5 µM) | 16 µg/mL (≈ 34.5 µM) |
| CCOC(=O)C1=C(N)Oc2ccc(Sc3nc4cc(OC)ccc4[nH]3)cc2C1c1ccc([N+](=O)[O-])cc1 (stereo not given) | 32 µg/mL (≈ 61.7 µM) | 64 µg/mL (≈ 123 µM) | 64 µg/mL (≈ 123 µM) | 64 µg/mL (≈ 123 µM) |
| N#CC1=C(N)Oc2ccc(Sc3nc4ccccc4s3)cc2C1c1cc2ccccc2nc1Cl (stereo not given) | 16 µg/mL (≈ 32.1 µM) | 64 µg/mL (≈ 128 µM) | 16 µg/mL (≈ 32.1 µM) | 16 µg/mL (≈ 32.1 µM) |
| N#CC1=C(N)Oc2ccc(Sc3nc4ccccc4s3)cc2C1c1ccc2c(c1)OCO2 (stereo not given) | 8 µg/mL (≈ 17.5 µM) | 4 µg/mL (≈ 8.74 µM) | 1 µg/mL (≈ 2.19 µM) | 8 µg/mL (≈ 17.5 µM) |
| CCOC(=O)C1=C(N)Oc2ccc(Sc3nc4cc(OC)ccc4[nH]3)cc2C1c1cccs1 (stereo not given) | 125 µg/mL (≈ 261 µM) | 125 µg/mL (≈ 261 µM) | 125 µg/mL (≈ 261 µM) | 125 µg/mL (≈ 261 µM) |
| N#CC1=C(N)Oc2ccc(Sc3nc4ccccc4[nH]3)cc2C1c1ccc(Cl)cc1 (stereo not given) | 16 µg/mL (≈ 37.1 µM) | 16 µg/mL (≈ 37.1 µM) | 16 µg/mL (≈ 37.1 µM) | 16 µg/mL (≈ 37.1 µM) |
| CCOC(=O)C1=C(N)Oc2ccc(Sc3nc4ccccc4[nH]3)cc2C1c1ccc([N+](=O)[O-])cc1 (stereo not given) | 8 µg/mL (≈ 16.4 µM) | 32 µg/mL (≈ 65.5 µM) | 16 µg/mL (≈ 32.8 µM) | 16 µg/mL (≈ 32.8 µM) |
| CCOC(=O)C1=C(N)Oc2ccc(Sc3nc4ccccc4[nH]3)cc2C1c1cccc([N+](=O)[O-])c1 (stereo not given) | 32 µg/mL (≈ 65.5 µM) | 64 µg/mL (≈ 131 µM) | 32 µg/mL (≈ 65.5 µM) | 64 µg/mL (≈ 131 µM) |
| CCOC(=O)C1=C(N)Oc2ccc(Sc3nc4cc(OC)ccc4[nH]3)cc2C1c1ccc2c(c1)OCO2 (stereo not given) | 125 µg/mL (≈ 242 µM) | 125 µg/mL (≈ 242 µM) | 125 µg/mL (≈ 242 µM) | 125 µg/mL (≈ 242 µM) |
| N#CC1=C(N)Oc2ccc(Sc3nc4ccccc4s3)cc2C1c1cccs1 (stereo not given) | 32 µg/mL (≈ 76.3 µM) | 64 µg/mL (≈ 153 µM) | 2 µg/mL (≈ 4.77 µM) | 2 µg/mL (≈ 4.77 µM) |
| CCOC(=O)C1=C(N)Oc2ccc(Sc3nc4ccccc4[nH]3)cc2C1c1cccs1 (stereo not given) | 125 µg/mL (≈ 278 µM) | 125 µg/mL (≈ 278 µM) | 125 µg/mL (≈ 278 µM) | 125 µg/mL (≈ 278 µM) |
| N#CC1=C(N)Oc2ccc(Sc3nc4ccccc4s3)cc2C1c1ccccc1 (stereo not given) | 32 µg/mL (≈ 77.4 µM) | 8 µg/mL (≈ 19.3 µM) | 16 µg/mL (≈ 38.7 µM) | 4 µg/mL (≈ 9.67 µM) |
| CCOC(=O)C1=C(N)Oc2ccc(Sc3nc4cc(OC)ccc4[nH]3)cc2C1c1ccc(Cl)cc1 (stereo not given) | 64 µg/mL (≈ 126 µM) | 64 µg/mL (≈ 126 µM) | 64 µg/mL (≈ 126 µM) | 32 µg/mL (≈ 63 µM) |

Reference: ChEMBL document CHEMBL1275293, “Aqua mediated synthesis of 2-amino-6-benzothiazol-2-ylsulfanyl-chromenes and its in vitro study, explanation of the structure-activity relationships (SARs) as antibacterial agent” (2010)
